Activity calls are given as the source filed them. The rule behind the calls is not given here.
Assays:
[1] = Hemolytic activity against human RBC at 3.125 uM after 1 hr by Drabkin's assay relative to control; format: ADME, cell-based, Erythrocyte; settings: human red blood cells (erythrocytes), read-out: Activity
[2] = Hemolytic activity against human RBC at 12.5 uM after 1 hr by Drabkin's assay relative to control; format: ADME, cell-based, Erythrocyte; settings: human red blood cells (erythrocytes), read-out: Activity
Candida albicans = test: Growth inhibition of Candida albicans ATCC 90028 at 32 ug/ml after 24 hrs by OD530 light-scattering microspectrophotometric method; settings: ATCC 90028, 24 h, read-out: GI
Acinetobacter baumannii = test: Growth inhibition of Acinetobacter baumannii ATCC 19606 at 32 ug/ml after 18 hrs; format: functional; settings: ATCC 19606 = CIP 70.34 = JCM 6841, 18 h, read-out: GI
Procedure, shortened: (§1)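 Mid-log cultures were prepared as above and seeded at 5×10^5 CFU/mL with compound at a final 32 μg/mL, then held static at 37 °C for 18 h. Growth was read as OD600. Percent inhibition was calculated against media-only and bacteria-only controls on the same plate.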

[3] = Hemolytic activity against human RBC at 0.78 uM after 1 hr by Drabkin's assay relative to control; format: ADME, cell-based, Erythrocyte; settings: human red blood cells (erythrocytes), read-out: Activity
[4] = Hemolytic activity against human RBC at 1.56 uM after 1 hr by Drabkin's assay relative to control; format: ADME, cell-based, Erythrocyte; settings: human red blood cells (erythrocytes), read-out: Activity
[5] = Hemolytic activity against human RBC at 6.25 uM after 1 hr by Drabkin's assay relative to control; format: ADME, cell-based, Erythrocyte; settings: human red blood cells (erythrocytes), read-out: Activity
Staphylococcus aureus = test: Growth inhibition of methicillin-resistant Staphylococcus aureus ATCC 43300 at 32 ug/ml after 18 hrs; format: functional; settings: ATCC 43300, 18 h, read-out: GI
Procedure, shortened: (§2)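 Mid-log cultures in cation-adjusted Mueller Hinton broth were added at 5×10^5 CFU/mL to wells at a final compound concentration of 32 μg/mL. Plates stood at 37 °C for 18 h. Growth was read by OD600, and % inhibition was computed against media-only and untreated-bacteria controls.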

[6] = Hemolytic activity against human RBC at 25 uM after 1 hr by Drabkin's assay relative to control; format: ADME, cell-based, Erythrocyte; settings: human red blood cells (erythrocytes), read-out: Activity
Klebsiella pneumoniae = test: Growth inhibition of multidrug-resistant Klebsiella pneumoniae ATCC 700603 at 32 ug/ml after 18 hrs; format: functional; settings: ATCC 700603, 18 h, read-out: GI; procedure, shortened: as §2
[7] = Hemolytic activity against human RBC at 0.39 uM after 1 hr by Drabkin's assay relative to control; format: ADME, cell-based, Erythrocyte; settings: human red blood cells (erythrocytes), read-out: Activity
Pseudomonas aeruginosa = test: Growth inhibition of Pseudomonas aeruginosa ATCC 27853 at 32 ug/ml after 18 hrs; format: functional; settings: ATCC 27853, 18 h, read-out: GI; procedure, shortened: as §1
[8] = Induction of pore formation in DOPC vesicles at 20 uM after 3 hrs by carboxyfluorescein dye leakage assay; settings: in the assay text read “after 3 mins” for “after 3 hrs”
Procedure, shortened: (§3)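 POPC or DOPC liposomes were hydrated in 10 mM HEPES, 100 mM KCl, pH 7.4, containing 50 mM carboxyfluorescein. Size was checked by dynamic light scattering, and vesicles were used at 2.2×10^10 per mL. Peptide at 20 μM was equilibrated with vesicles for 3 min, and dye leakage was measured.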

Erythrocyte = test: Hemolytic activity against human RBC after 1 hr by Drabkin's assay; format: ADME, cell-based
Escherichia coli = test: Growth inhibition of Escherichia coli ATCC 25922 at 32 ug/ml after 18 hrs; format: functional; settings: ATCC 25922, 18 h, read-out: GI; procedure, shortened: as §1
[9] = Hemolytic activity against human RBC at 50 uM after 1 hr by Drabkin's assay relative to control; format: ADME, cell-based, Erythrocyte; settings: human red blood cells (erythrocytes), read-out: Activity
Cryptococcus neoformans = test: Growth inhibition of Cryptococcus neoformans H99 ATCC 208821 at 32 ug/ml after 24 hrs by resazurin dye-based microspectrophotometric assay; format: functional; settings: var. grubii H99 ATCC 208821, 24 h, read-out: GI
Procedure, shortened: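 Yeasts were grown 3 days on YPD agar at 30 °C, suspended from five colonies and diluted in YNB broth to a final 2.5×10^3 CFU/mL. Compound at a final 32 μg/mL; incubated 24 h at 35 °C without shaking. C. albicans was read at OD530. C. neoformans was read as OD600–570 after resazurin (0.001% final) and a further 2 h at 35 °C. Fluconazole was the standard.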

Lipid bilayer [10] = test: Binding affinity to POPC vesicles by surface plasmon resonance spectroscopy
Procedure, shortened: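 SPR on a dextran chip carrying immobilized POPC liposomes, with running buffer of 10 mM HEPES and 100 mM KCl at pH 7.4. Peptides in PBS were flowed at 25 μL/min at 10–1000 μM, with reference-subtracted response units. KD and Rmax were fitted from maximum response versus concentration. Regeneration used 20 mM CHAPS followed by fresh liposomes.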

[11] = Hemolytic activity against human RBC at 100 uM after 1 hr by Drabkin's assay relative to control; format: ADME, cell-based, Erythrocyte; settings: human red blood cells (erythrocytes), read-out: Activity
Lipid bilayer [12] = test: Induction of pore formation in POPC vesicles at 20 uM after 3 hrs by carboxyfluorescein dye leakage assay; settings: in the assay text read “after 3 mins” for “after 3 hrs”; procedure, shortened: as §3

| SMILES | hemolysis at 1 h, 3.125 µM [1] | hemolysis at 1 h, 12.5 µM [2] | inhibition of growth at 32 µg/mL (Candida albicans) | inhibition of growth at 32 µg/mL (Acinetobacter baumannii) | hemolysis at 1 h, 0.78 µM [3] | hemolysis at 1 h, 1.56 µM [4] | hemolysis at 1 h, 6.25 µM [5] | inhibition of growth at 32 µg/mL (Staphylococcus aureus) | hemolysis at 1 h, 25 µM [6] | inhibition of growth at 32 µg/mL (Klebsiella pneumoniae) | hemolysis at 1 h, 0.39 µM [7] | inhibition of growth at 32 µg/mL (Pseudomonas aeruginosa) | Activity [8] | Activity (Erythrocyte) | inhibition of growth at 32 µg/mL (Escherichia coli) | hemolysis at 1 h, 50 µM [9] | inhibition of growth at 32 µg/mL (Cryptococcus neoformans) | also measured |
| --- | --- | --- | --- | --- | --- | --- | --- | --- | --- | --- | --- | --- | --- | --- | --- | --- | --- | --- |
| O=CN1CCCN1C(=O)N1CCC[C@H]1C(=O)N1CCCN1C(=O)N1CCC[C@H]1C(=O)N1CCCN1C(=O)N1CCC[C@H]1C(=O)N1CCCN1C(=O)N1CCC[C@H]1C(=O)N1CCCN1C(=O)N1CCC[C@H]1C(=O)N1CCCN1C(=O)N1CCC[C@H]1C(=O)N1CCCN1C(=O)N1CCC[C@H]1C(=O)N1CCCN1C(=O)N1CCC[C@H]1C(=O)NCCO | 0.02% | -0.23% | 5.4% | 12.3% | 0.08% | -0.17% | -0.17% | 16.5% | -0.23% | 3.23% | -0.11% | -4.91% | inactive | Dose-dependent effect | 3.23% | -0.17% | -8.24% |  |
| CC(=O)N1CCCN1C(=O)N1CCC[C@H]1C(=O)N1CCCN1C(=O)N1CCC[C@H]1C(=O)N1CCCN1C(=O)N1CCC[C@H]1C(=O)N1CCCN1C(=O)N1CCC[C@H]1C(=O)N1CCCN1C(=O)N1CCC[C@H]1C(=O)N1CCCN1C(=O)N1CCC[C@H]1C(=O)N1CCCN1C(=O)N1CCC[C@H]1C(=O)N1CCCN1C(=O)N1CCC[C@H]1C(=O)NCCO | -0.12% | -0.33% | 2.45% | 6.55% | -0.16% | -0.12% | 0.08% | 16.5% | 0% | 10.7% |  | -0.44% | inactive | Dose-dependent effect | 10.7% | -0.57% | -0.86% | Kd (Lipid bilayer [10]): 610 µM; Rmax (Lipid bilayer [10]): 460 |
| O=C(O)[C@@H]1CCCN1C(=O)N1CCCN1C(=O)[C@@H]1CCCN1C(=O)N1CCCN1C(=O)[C@@H]1CCCN1C(=O)N1CCCN1C(=O)[C@@H]1CCCN1C(=O)N1CCCN1C(=O)[C@@H]1CCCN1C(=O)N1CCCN1C(=O)[C@@H]1CCCN1C(=O)N1CCCN1C(=O)[C@@H]1CCCN1C(=O)N1CCCN1C(=O)[C@@H]1CCCN1C(=O)N1CCCN1C(=O)OCc1ccccc1 | 0.271% | 0.181% | 2.73% | 4.46% | -0.181% | -0.452% | -0.09% | 1.14% | -0.181% | 4.92% | -0.271% | -9.17% |  | Dose-dependent effect | 4.92% | -0.361% | -1.86% | hemolysis at 1 h, 100 µM [11]: -0.271%; Activity (Lipid bilayer [12]): inactive |

Source: ChEMBL document CHEMBL4196059, “Design, synthesis, and biological evaluation of stable β6.3-Helices: Discovery of non-hemolytic antibacterial peptides” (Eur J Med Chem, 2018)
